# High-throughput results: PubChem BioAssay, several laboratories
# Hits are enriched below; roughly 4.8% of the tested compounds scored in any of these assays.
# Beta cell apopt – beta cell apoptosis inhibition; INS-1E cytokine-induced death, ATP luminescence, 48 h; percent of positive-control rescue, neutral wells zero; protection from apoptosis, % (no concentration beside the values); 300,000 compounds, 0.8% hits; AID 435005;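 active = Every replicate reaches about 75%, or at least half do and their mean reaches it too, limit read from the data; inconclusive = At least half of replicates reach the limit but their mean does not; inactive = Under half of replicates reach the limit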;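 also: higher means more ATP so stronger rescue from cytokine killing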
# Efflux pump inh – inhibitors of Candida antifungal efflux pumps expressed in yeast; 330,000 compounds, 0.44% hits; S. cerevisiae Candida pump triplex, Nile Red efflux; inhibition, % at 10 µM;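 active = plate passing quality check with inhibition over a set limit, or well fluorescence over plate mean plus 4 SD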;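 also: Nile Red retained in pooled yeast measured as flow cytometry median fluorescence; higher means more Nile Red kept so more efflux inhibition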
# CSC inhib – blocks cancer stem cells. inhibition, % at 7.5 µM. cancer stem cell-like cells viability, luminescence. 300,000 compounds, 1.1% hits; in the data active = inhibition above about 75%; inconclusive = no clear call, values can overlap the other calls; tested in HMLE shEcad cells
# Mot1-301 SUMO – blocks SUMOylation pathway, rescuing yeast Mot1-301 growth | S. cerevisiae Mot1-301 growth rescue, ATP luminescence, 38.5C; percent above DMSO median, 100 means doubled | growth rescue, % at 18.8 µM | 320,000 compounds, 1% hits | AID 2716;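 active = every valid replicate shows activation above 250% relative to neutral control wells; inactive = the rest, any valid replicate at or below 250%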
# WT yeast gro inh – growth inhibition of WT yeast, mitochondrial fusion screen | mitochondrial fusion phenotypic screen, WT strain | inhibition, % at 10 µM | 190,000 compounds, 2.1% hits | AID 1362; in the data active = inhibition above about 58%; tested in S. cerevisiae
# T cruzi inh – T. cruzi replication inhibition; T. cruzi beta-gal in NIH3T3, luminescence, 90 h; inhibition, % (test concentration not listed); 300,000 compounds, 1.4% hits; AID 1885;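 active = mean inhibition across valid replicates above about 55%, limit read from the data; inconclusive = mean below that limit but half or more replicates reach it; inactive = mean below it, under half of replicates reach it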;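 also: signal also drops with host cell toxicity which is not excluded here; higher percent means less beta-gal luminescence so fewer parasites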
#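 Read-out: Parasite load inhibition, % | Test system: Mouse NIH/3T3 fibroblasts infected with β-gal-expressing T. cruzi Tulahuen C4 | Amount: 5,000 cells/well | Medium: DMEM, 2% fetal bovine serum | Signal: GalScreen β-gal luminescence, detergent lysis, 60 min | Timing: 3 h attach, ≥90 h co-culture | Also added: Tulahuen C4 trypomastigotes, 5000/well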
# Numbers stand for hits; n = inactive; u = inconclusive; x = no result shown.
SMILES,Beta cell apopt,Efflux pump inh,CSC inhib,Mot1-301 SUMO,WT yeast gro inh,T cruzi inh
COc1cc(NC(=O)COC(=O)/C=C/c2c(C)nn(-c3ccc(F)cc3)c2Cl)cc(OC)c1,n,n,n,n,n,60
O=C(O)CCC(=O)N1CCN(c2nc(-c3ccccc3)c3ccccc3n2)CC1,n,n,n,n,x,n
COc1ccc2c(c1)-c1c(ssc1=S)C(C)(C)N2S(=O)(=O)c1ccc(C)cc1,n,n,n,n,n,n
c1ccc2c(c1)[nH]c1c(N3CCCC3)ncnc12,n,n,x,n,69.3,n
Cc1ccc(OCC(=O)N/N=C/c2ccc([N+](=O)[O-])o2)cc1,n,n,n,n,n,66.3
COC(=O)c1c(NC(=O)CN(C)CC(=O)Nc2ccc(C)cc2)sc2c1CCC(C)C2 (stereo unspecified),n,n,x,n,x,x
CCOC(=O)c1c(-c2ccccc2)oc2ccc(OCC)cc12,n,n,n,n,n,n
Cc1c(CCOC(=O)C23CC4CC(CC(C4)C2)C3)sc[n+]1CC#N,n,n,n,n,n,n
Cc1ccc(NCc2nc3ccccc3n2CCOc2ccccc2)cc1,n,n,n,n,62.8,n
Cc1cc(C)n(-c2cc(-c3ccccc3)nc(C)n2)n1,n,n,n,336.1,n,n
O=C(Nc1ccc2ccccc2c1)C(c1ccccc1)C1CCCC1 (stereo unspecified),n,n,n,n,n,64
O=[N+]([O-])c1ccc(CN2CCN(c3ccc(Cl)cc3)CC2)o1,n,n,n,n,x,59
CC1(C2CC2)NC(=O)N(CC(=O)Nc2cc(S(=O)(=O)N3CCCCC3)ccc2Cl)C1=O (stereo unspecified),n,n,x,n,x,x
Cc1cccc(-c2nnc(SCC#N)n2C)c1,n,n,n,n,n,n
O=c1[nH]nc(Sc2ncnc3sccc23)n1CCc1ccccc1,n,n,n,n,n,n
N=c1c(C(=O)NC2CCCCC2)cc2c(=O)n3ccccc3nc2n1CCc1ccccc1,n,n,n,n,x,n
CCN1C/C(=C/c2ccc(N3CCOCC3)cc2)C(=O)/C(=C/c2ccc(N3CCOCC3)cc2)C1,n,n,103,n,n,n
COc1ccc2c(c1)-c1nc(NC(=O)c3cccs3)sc1CC2,x,n,u,n,72,n
O=C(C[C@H]1C/C=C\CC[C@H](Cc2ccc(F)cc2)C(=O)OC[C@@H](Cc2c[nH]c3ccccc23)NC1=O)NCCO,n,n,n,n,x,x
COC(=O)c1ccc(OC)c(CN2CCCN(Cc3cc(C)ccc3C)S2(=O)=O)c1,n,n,n,n,x,69
O=C(c1cncc(Br)c1)N1CCN(S(=O)(=O)c2ccc(Cl)cc2)CC1,n,n,n,306.3,x,n
Cn1c(SCC(=O)c2ccc(O)cc2O)nnc1-c1ccccc1,n,n,n,n,x,n
N#Cc1nc(-c2ccco2)oc1NCc1ccc(F)cc1,n,n,n,n,62,n
CN(/N=C/c1ccc([N+](=O)[O-])o1)c1ccccc1,n,n,n,n,n,60.0
Cc1cccc(NC(=O)c2ccc([N+](=O)[O-])s2)n1,n,n,n,n,x,64.7
SMILES,Beta cell apopt,Efflux pump inh,CSC inhib,Mot1-301 SUMO,WT yeast gro inh,T cruzi inh
CCOC(=O)c1c(NC(=O)Cn2cnc([N+](=O)[O-])n2)sc2c1CCC(C)C2 (stereo unspecified),x,n,n,n,n,57
CCOC(=O)C1CCN(S(=O)(=O)c2c(Cl)ccc3nonc23)CC1,n,n,n,n,x,64.1
O=C(Cn1cncn1)N/N=C/c1ccccc1O,n,n,n,n,x,n
COc1cc(N=Nc2ccc3ccccc3c2)ccc1O,n,n,93.0,n,x,n
O=C1NC(=O)C2(COC(c3cccc([N+](=O)[O-])c3)OC2)S1 (stereo unspecified),x,n,n,n,n,n
Cn1cc(S(=O)(=O)N2CCCC2)cc1C(=O)Nc1cccc(C(F)(F)F)c1,n,n,n,333,x,n
Cc1ccnc(SCC(=O)NC2CCCCCC2)n1,n,n,n,n,x,n
CN(C)c1ccc(/C=N/NC(N)=S)cc1[N+](=O)[O-],n,n,n,n,n,n
Nc1nc(NCCOCCO)nc(NCC2CCCO2)c1[N+](=O)[O-] (stereo unspecified),n,n,n,n,x,n
COCCNC(=O)c1ccccc1NC(=O)c1ccccc1SC,n,n,n,n,n,n
OCCNCc1cc(Br)ccc1OCc1ccc(Cl)cc1Cl,x,x,x,x,58,n
CCCc1cc(=O)n2nc(N3CCC(C(=O)Nc4cccc(C(C)=O)c4)CC3)sc2n1,n,n,n,n,x,n
Clc1ccc(CN2CCN(c3ncnc4scc(-c5cccs5)c34)CC2)cc1,n,n,n,n,60,n
O=C(Oc1ccc(NC2=C(Cl)C(=O)c3ccccc3C2=O)cc1)c1ccc([N+](=O)[O-])cc1,x,x,x,x,n,63
O=C(c1cc(-c2ccncc2)nc2ccc(Br)cc12)N1CCN(c2ccccn2)CC1,n,n,n,n,n,u
Cc1cc(C)nc(SC2c3cccc4cccc(c34)C2NS(=O)(=O)c2ccccc2)n1 (stereo unspecified),n,n,n,x,n,56.8
Cc1csc(NC(=O)CCC(=O)N(CC(=O)NC2CCCCC2)c2ccccc2)n1,n,n,n,n,x,n
Cc1ccc(-c2nnn(CC(=O)Nc3cccc4cccnc34)n2)o1,n,n,x,353,n,x
CCOC(=O)c1cnc(-n2nc(C)cc2C)nc1Nc1ccc(O)cc1,119,n,n,n,x,n
CC(/C=N/NC(=O)c1ccccc1F)=C\c1ccccc1,n,n,n,n,x,n
COc1cc(C(=O)NNC(=S)NC(=O)c2ccc(F)cc2)cc(OC)c1OC,n,n,n,n,x,65
Cc1cc(Cn2ccnc2)c(C)c([N+](=O)[O-])c1Cn1ccnc1,n,n,n,n,x,60
COc1cc2c(cc1NC(=S)Nc1cccc(C(F)(F)F)c1)oc1ccccc12,n,n,n,n,64,n
O=C(N/N=C/c1cc(Br)cc(Br)c1O)c1ccncc1,79,n,n,n,n,n
COC(=O)c1ccc(OC)c(Cn2c(=O)n(C)c(=O)c3sccc32)c1,n,n,n,n,x,n
SMILES,Beta cell apopt,Efflux pump inh,CSC inhib,Mot1-301 SUMO,WT yeast gro inh,T cruzi inh
Cc1ccc2nc(-c3ccncc3)c(NC3CCCC3)n2c1,n,n,n,n,n,77
CCCCC(CCCCl)C(=O)Nc1ccccc1 (stereo unspecified),n,n,n,n,n,n
O=C1/C(=C/c2cccnc2)CC/C1=C\c1cccnc1,n,n,n,n,n,n
N#CCc1ccc(NS(=O)(=O)c2ccc(C3CCCCC3)cc2)cc1,n,n,n,n,62,n
O=C(NCc1ccc(Cl)cc1)C1CC(O)CN1S(=O)(=O)c1ccc(Cl)cc1 (stereo unspecified),n,n,n,n,x,n
c1ccc(Nc2ccccn2)cc1,n,n,n,x,x,n
